# Compounds with a hit are over-represented: about 5.8% of the library has one in this group of screens.
# Pf Dd2 growth – P. falciparum Dd2 growth inhibitors, primary screen, SYBR Green fluorescence, single dose replicates. activity change, % at 10 µM. hit rate 2.3% among 94,000. AID 1159554, 2015. 72 h; stronger effect = lower value; in the data active means activity change below about -80%; inconclusive means no clear call, values can overlap the other calls
# GASC1 inh – inhibitors of GASC-1 (KDM4C) histone demethylase, primary screen, biochemical, single concentration HTS; Lysine-specific demethylase 4C (Homo sapiens), Q9H3R0; inhibition, % at 12.5 µM; GST-KDM4C 2-372, H3K9me3 peptide, LANCE TR-FRET; hit rate 0.15% among 96,000; AID 720574, 2013;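 active means mean replicate inhibition above about 25%, with at least 55% of replicates also reaching it, limit read from the data, passing the limit was not always enough; inconclusive means only one of those two conditions met; inactive means neither condition met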
#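 Assay system: GST-GASC-1 enzyme fragment 2-372 | Amount: 10 nM enzyme | Medium: HEPES buffer, pH 7.5, plus ascorbate | Reagent: H3K9me3 peptide substrate, Fe(II), 2-oxoglutarate | Doses: Single-point compound screen | Incubation: 30 min demethylation and 1 h detection at room temperature | Measured by: LANCE TR-FRET, excitation 340 nm, emissions 618 and 671 nm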
# IDH1 mut inh – inhibitors of IDH1 R132H reductase, primary screen, biochemical, plate reader, single point; hit rate 0.18% among 70,000; AID 624101, 2012; diaphorase/resazurin fluorescence, 60 min; Isocitrate dehydrogenase [NADP] cytoplasmic (Homo sapiens), O75874; inhibition, % at 10 µM; in the data active means inhibition above about 34%; inconclusive means no clear call, values can overlap the other calls; inactive means below about 11%;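 further: 0% = DMSO and 100% = no enzyme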
# Target sequence (O75874 whole entry R132H): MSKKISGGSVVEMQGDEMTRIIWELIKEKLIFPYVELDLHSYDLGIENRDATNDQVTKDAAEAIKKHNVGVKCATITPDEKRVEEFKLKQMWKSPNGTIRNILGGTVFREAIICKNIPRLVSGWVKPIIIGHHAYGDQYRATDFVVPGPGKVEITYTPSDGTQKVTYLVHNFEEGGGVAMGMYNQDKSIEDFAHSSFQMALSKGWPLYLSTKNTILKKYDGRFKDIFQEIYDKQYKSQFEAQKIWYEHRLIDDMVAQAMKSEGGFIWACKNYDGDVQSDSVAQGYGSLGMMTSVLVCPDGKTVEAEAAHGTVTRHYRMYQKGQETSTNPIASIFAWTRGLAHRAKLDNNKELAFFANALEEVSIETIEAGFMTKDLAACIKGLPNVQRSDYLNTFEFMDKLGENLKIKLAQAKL
# T cruzi growth-1 – T. cruzi intracellular proliferation inhibitors, primary screen, cell-based, beta-gal Tulahuen parasites, NIH3T3 host, luminescence. T. cruzi beta-gal in NIH3T3, GalScreen luminescence, 90 h. inhibition, % at 8.34 µM. hit rate 5.9% among 77,000;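 active means mean inhibition above about 93%, with at least 55% of replicates each passing it, limit read from the data, passing the limit was not always enough; inconclusive means only one of those two conditions holds; inactive means neither condition holds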
# T cruzi growth-2 – T. cruzi intracellular proliferation inhibitors, confirmation, cell-based, NIH3T3 host, beta-gal parasite, luminescence, cherry-pick | T. cruzi beta-gal in NIH3T3, GalScreen luminescence, 90 h | inhibition, % at 8.35 µM | hit rate 72% among 5,600 | shares compounds with T cruzi growth-1;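 active means mean replicate inhibition above about 95% and at least 55% of replicates individually reaching it, limit read from the data; inconclusive means only one of the two criteria is met; inactive means neither criterion is met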
# T cruzi growth-3 – inhibitors of intracellular T. cruzi replication, confirmation, NIH3T3 host cells, beta-gal parasites, cherry-pick, set 2. shares compounds with T cruzi growth-1. T. cruzi beta-gal in NIH3T3, GalScreen luminescence, 90 h. inhibition, % at 2.09 µM. hit rate 21% among 5,600. AID 651740, 2012;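 active means mean inhibition above about 95%, with at least 55% of replicates also reaching it, limit read from the data; inconclusive means meets just one of the two conditions; inactive means meets neither condition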;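 further: plate controls were neutral control median for no effect and positive control median for full effect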
# 3T3 cytotox – cytotoxicity in mouse NIH/3T3 fibroblasts, confirmation, cytotoxicity control for T. cruzi proliferation inhibitor project, cell-based, cherry-pick, single point; AID 651742, 2012; NIH/3T3 viability, CellTiter-Glo ATP luminescence, 90 h; hit rate 14% among 5,600; shares compounds with T cruzi growth-1; cytotoxicity (signal decrease), % at 8.35 µM;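 active means mean signal decrease across replicates above about 35% based on untreated-well scatter, with enough replicates individually passing, limit read from the data; inconclusive means no rule stated though some were filed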;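 further: 0% = median of neutral control wells and 100% = median of positive control wells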
# NIH3T3 tox 2 – NIH/3T3 fibroblast cytotoxicity, confirmation, cytotoxicity control, cell-based, cherry-pick, single point, set 2 | hit rate 56% among 5,600 | inhibition, % at 24.9 µM | NIH/3T3 viability, CellTiter-Glo ATP luminescence, 90 h | shares compounds with T cruzi growth-1;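 active means mean loss of cell viability signal at or above a set limit, and enough replicates individually reaching it; inconclusive means meets only the mean limit or only the replicate share; inactive means meets neither condition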;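 further: 0% = median of neutral control wells and 100% = median of positive control wells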
# Active calls of the source: *; ? = inconclusive; . = no result given.
SMILES,Pf Dd2 growth,GASC1 inh,IDH1 mut inh,T cruzi growth-1,T cruzi growth-2,T cruzi growth-3,3T3 cytotox,NIH3T3 tox 2
O=C(Nc1ccccc1F)N1CCCCN2[C@H](C1)[C@H](c1ccc(/C=C/c3ccccc3)cc1)[C@@H]2CO,-14,-1,.,116*,110*,51,4,47*
Cc1ccccc1NC(=O)CSc1nc2cc3ccccc3cc2[nH]1,.,.,0,.,.,.,.,.
Cc1ccccc1S(=O)(=O)N1CCCCN2[C@H](CO)[C@H](c3ccc(-c4cccc(F)c4)cc3)[C@H]2C1,-73,-1,.,71,.,.,.,.
CC(=O)N1CCCCN2[C@@H](CO)[C@@H](c3ccc(-c4cccc(C)c4)cc3)[C@@H]2C1,22,-1,.,?,53,50,42*,62*
Cc1ccc(NC(=O)C(Cc2ccccc2)N2C(=O)C3C4CCC(C4)C3C2=O)cc1[N+](=O)[O-] (stereo unspecified),.,.,6,.,.,.,.,.
COc1ccc(S(=O)(=O)N(C)C[C@H]2OCCCC[C@@H](C)Oc3ccc(NC(=O)Nc4ccc(F)cc4)cc3C(=O)N([C@H](C)CO)C[C@H]2C)cc1,-80,-3,-2,?,.,.,.,.
Cc1nnc(SCC(=O)c2ccc3c(c2)OCCO3)s1,.,.,0,.,.,.,.,.
CCCC#Cc1ccc2c(c1)O[C@@H](CN(C)S(C)(=O)=O)[C@@H](C)CN([C@@H](C)CO)S2(=O)=O,-1,-1,-2,101*,?,?,32,58*
COCC(=O)N1[C@H](C#N)[C@H](c2ccc(C#Cc3ccccc3F)cc2)[C@@H]1CO,-20,0,.,102*,103*,90,-3,?
C[C@@H]1CN([C@@H](C)CO)S(=O)(=O)c2ccc(-c3ccncc3)cc2O[C@H]1CN(C)C(=O)C1CCC1,-14,2,8,108*,103*,78,5,46*
C[C@H](CO)N1C[C@H](C)[C@H](CN(C)S(C)(=O)=O)Oc2cc(C#CC3CCCC3)ccc2S1(=O)=O,3,5,.,?,100*,35,27,66*
C[C@H]1CCCCO[C@H](CN(C)C(=O)CCC(F)(F)F)[C@@H](C)CN([C@@H](C)CO)C(=O)c2cc(NS(=O)(=O)c3ccc(Cl)cc3)ccc2O1,-45,-1,.,75,.,.,.,.
COc1ccc(Cl)cc1N(CC(=O)Nc1cc(Cl)cc(Cl)c1)S(C)(=O)=O,.,.,0,.,.,.,.,.
N#C[C@@H]1[C@H](c2ccc(C#CC3CCCC3)cc2)[C@@H](CO)N1C(=O)c1cccc(F)c1,-55,2,.,.,.,.,.,.
[O-][NH2+]c1ccc(O)c2ncccc12,.,.,-3,.,.,.,.,.
C[C@H]1CN([C@@H](C)CO)S(=O)(=O)c2ccc(/C=C/c3ccccc3)cc2O[C@@H]1CN(C)C(=O)NC1CCCC1,-27,-2,.,99*,?,56,-1,96*
CCC(=O)N1CCCCN2[C@@H](CO)[C@H](c3ccc(C#Cc4ccccc4)cc3)[C@@H]2C1,-10,0,.,112*,105*,73,59*,105*
C[C@@H]1CN([C@@H](C)CO)C(=O)c2cccc(NC(=O)CCCCCC(=O)Nc3ccccc3N)c2O[C@@H]1CN(C)S(=O)(=O)c1ccc(Cl)cc1,-93*,-2,0,98*,103*,82,-13,11
COc1cccc2c1NC1CC(C)CCC1C2(C)C (stereo unspecified),.,.,-1,.,.,.,.,.
C[C@@H]1CCCCO[C@@H](CN(C)S(=O)(=O)c2cccs2)[C@@H](C)CN([C@H](C)CO)C(=O)c2cc(NS(=O)(=O)c3ccc(Cl)cc3)ccc2O1,-26,0,1,?,106*,72,0,38*
C[C@@H]1CN([C@@H](C)CO)C(=O)c2cc(NC(=O)Nc3ccc(F)cc3)ccc2O[C@@H]1CN(C)Cc1ccc(-c2ccccc2)cc1,-2,-2,-1,94*,96*,87,57*,102*
COc1ccc(N2C(=O)CC(SCC(=O)Nc3ccc(F)cc3)C2=O)cc1 (stereo unspecified),.,.,-1,.,.,.,.,.
C[C@@H]1CCCCO[C@H](CN(C)C(=O)Nc2cccc3ccccc23)[C@H](C)CN([C@@H](C)CO)C(=O)c2cc(NC(=O)Nc3ccc(C(F)(F)F)cc3)ccc2O1,-63,-1,-3,109*,111*,113*,7,12
C[C@@H]1CN([C@@H](C)CO)S(=O)(=O)c2ccc(-c3ccncc3)cc2O[C@H]1CN(C)C(=O)CC1CC1,-6,5,1,118*,84,86,3,?
C[C@@H]1CN([C@@H](C)CO)S(=O)(=O)c2ccc(-c3ccc(F)cc3)cc2O[C@@H]1CN(C)C(=O)Nc1ccc(F)cc1,-24,2,.,123*,111*,63,24,62*
N#C[C@@H]1[C@H](c2ccc(C#CCC3CCCC3)cc2)[C@H](CO)N1C(=O)CN1CCOCC1,-41,-2,.,?,102*,107*,22,77*
O=C(C[C@@H]1C[C@H]2c3cc(NS(=O)(=O)c4ccc(F)cc4)ccc3O[C@H]2[C@H](CO)O1)NCc1ccccc1,-2,-3,0,-76,.,.,.,.
